Experimental data published in ChEMBL document CHEMBL4257586, “Polyheteroaryl Oxazole/Pyridine-Based Compounds Selected in Vitro as G-Quadruplex Ligands Inhibit Rock Kinase and Exhibit Antiproliferative Activity” (J Med Chem, 2018).
Several values for one entry are separate records, joined by “and”; a condition that tells them apart may be missing. Equal values may be shown once. Activity calls are given as the source filed them. The calls are words filed in the database; no cut-off is given here.

What was measured:
Assay type in all cases: nucleic-acid assay
Quadruplex DNA [1] = test: Binding affinity to 6-FAM labeled human telomeric F21T G-quadruplex DNA assessed as change in melting temperature at 1 uM in K+ rich buffer (10 mM KCl, 90 mM LiCl, 10 mM Li cacodylate) by FRET assay
Method in brief: (§1)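 FRET melting in duplicate. Dual-labelled oligo (6-FAM/TAMRA) at 0.2 μM with ligand at 1 μM, in 10 mM Li cacodylate pH 7.2. Buffer was 10 mM KCl + 90 mM LiCl for F21T and 1 mM KCl + 99 mM LiCl for FMycT. Sample annealed 90 °C 5 min, cooled to 4 °C overnight. Equilibrated 5 min at 25 °C, then ramped 0.5 °C/min to 95 °C. FAM read 492/516 nm, normalized; Tm taken at the fitted inflection point.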

Quadruplex DNA [2] = test: Binding affinity to 6-FAM labeled human proto-oncogene sequence FMycT G-quadruplex DNA assessed as change in melting temperature at 1 uM in presence of K+ buffer (1 mM KCl, 99 mM LiCl, 10 mM Li cacodylate) by FRET assay; method in brief: as §1
dsDNA = test: Binding affinity to duplex 26 DNA (unknown origin) assessed as change in melting temperature at 1 uM by FRET

| SMILES | ΔTm (Quadruplex DNA [1]) | ΔTm (Quadruplex DNA [2]) [°C] | Activity (dsDNA) |
| --- | --- | --- | --- |
| c1cc(-c2cnco2)nc(-c2ncc(-c3cc(OCCN4CCCCC4)cc(-c4cnc(-c5cccc(-c6cnco6)n5)o4)n3)o2)c1 | 5 to 7 °C | 2.5 to 4.3 | inactive |
| CN(C)CCOc1cc(-c2ncc(-c3ccccn3)o2)nc(-c2ncc(-c3ccccn3)o2)c1 | 11.6 °C and 11 °C | 1.8 to 2.9 | inactive |
| c1ccc(-c2cnc(-c3cccc(-c4ncc(-c5ccccn5)o4)n3)o2)nc1 | 5.3 °C | 1.8 to 2.9 | inactive |
| c1ccc(-c2ncc(-c3cccc(-c4cnc(-c5ccccn5)o4)n3)o2)nc1 | – | – | inactive |

Other lines, results leading:

| ΔTm (Quadruplex DNA [1]) | ΔTm (Quadruplex DNA [2]) [°C] | Activity (dsDNA) | SMILES |
| --- | --- | --- | --- |
| 5 to 7 °C | 2.5 to 4.3 | inactive | CN(C)CCOc1cc(-c2cnc(-c3cccc(-c4cnco4)n3)o2)nc(-c2cnc(-c3cccc(-c4cnco4)n3)o2)c1 |
| 5 to 7 °C | 2.5 to 4.3 | inactive | c1cc(-c2cnc(-c3cccc(-c4cnco4)n3)o2)nc(-c2cnc(-c3cccc(-c4cnco4)n3)o2)c1 |
